Screening data from PubChem BioAssay.
NTR1 agonist – agonists of human neurotensin receptor NTR1; P30989; NTR1-U2OS beta-arrestin-GFP spot imaging, agonist mode; activation, % at 20 µM; 330,000 tested, 0.17% active; AID 493036;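 active means activation at or above 40% of the spot to cytoplasm intensity ratio, with at least 20 cells analyzed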
GRK2 aptamer HTS – human GRK2 inhibition via aptamer displacement. P25098. bead flow cytometry, FAM-aptamer displacement from GRK2. inhibition of aptamer binding, % at 10 µM. 330,000 tested, 0.59% active;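 active means inhibition of aptamer binding above 40%, roughly 3 SD of noise, on plates passing a quality check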;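 further: median bead fluorescence of bound FAM aptamer so fluorescent compounds give negative values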
Target sequence (P25098 whole entry, looked up): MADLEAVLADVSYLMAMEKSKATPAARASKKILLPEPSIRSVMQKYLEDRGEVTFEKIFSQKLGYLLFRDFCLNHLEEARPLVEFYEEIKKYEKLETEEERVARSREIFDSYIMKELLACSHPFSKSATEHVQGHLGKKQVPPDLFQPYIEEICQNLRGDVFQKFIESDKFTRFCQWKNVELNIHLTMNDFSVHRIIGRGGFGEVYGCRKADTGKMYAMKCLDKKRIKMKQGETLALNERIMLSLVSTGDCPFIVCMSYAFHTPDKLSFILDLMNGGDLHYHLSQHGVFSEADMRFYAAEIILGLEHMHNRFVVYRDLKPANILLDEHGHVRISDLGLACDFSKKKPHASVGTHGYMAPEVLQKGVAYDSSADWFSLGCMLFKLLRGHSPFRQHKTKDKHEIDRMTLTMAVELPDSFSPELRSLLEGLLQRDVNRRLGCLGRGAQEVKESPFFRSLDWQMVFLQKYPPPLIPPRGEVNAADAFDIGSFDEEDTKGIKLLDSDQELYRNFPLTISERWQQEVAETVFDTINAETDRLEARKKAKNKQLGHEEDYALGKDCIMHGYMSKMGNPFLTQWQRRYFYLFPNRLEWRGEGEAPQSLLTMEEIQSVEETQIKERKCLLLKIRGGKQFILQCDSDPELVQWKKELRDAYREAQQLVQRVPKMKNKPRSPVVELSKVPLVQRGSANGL
Beta2AR agonist – human beta-2 adrenergic receptor agonism by FAP | P07550 | Am2.2-beta2AR cells, FAP receptor internalization, flow cytometry | response, % (no concentration beside the values) | 340,000 tested, 0.43% active | AID 504454;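 active means response above a set limit, near 3 SD of response in nonfluorescent compounds, cut at about 42% in these data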
Lipid droplet – modulators of hepatic lipid droplet formation. AID 1656. 240,000 tested, 0.4% active. inhibition, % at 6.5 µM. AML12 mouse hepatocytes, oleate lipid droplets, BODIPY imaging;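 active means lipid droplet intensity inhibited by at least 50%, with more than 500 cells counted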
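Assay system: AML12 hepatocytes (mouse) / Also added: 100 µM oleic acid challenge / Times: overnight treatment with compound plus oleate / Detection: high-content imaging of BODIPY-stained droplets and DAPI nuclei / Evaluation: % inhibition of lipid droplet signal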
Arr AP2 block – inhibitors of human beta-arrestin and AP2 interaction | FITC-arrestin peptide / GST-AP2 beads, flow cytometry; AP2 beta2 appendage carries R879A mutation | inhibition, % at 10 µM | 340,000 tested, 0.31% active | AID 504490;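 active means inhibition above a set limit, near 3 SD of compounds lacking own fluorescence, cut at about 54% in these data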
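Test system: GST-tagged AP2 beta2-adaptin appendage (R879A) on 4 µm glutathione beads; also added: fluorescein-tagged arrestin peptide at 50 nM final; timing: 12 min plus 1 h, RT; signal: flow cytometry, FL1 (488/535 nm); read-out: percent drop in bead-associated FITC signal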
TAG inh – triacylglycerol accumulation inhibition; H9c2 cells, Nile Red lipid (TAG) fluorescence; cells loaded with 200 µM oleic acid; AID 651582; inhibition, % at 12.5 µM; 230,000 tested, 0.66% active;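 active means pattern-corrected inhibition of lipid staining of at least 50% with the nuclear-stain viability signal not falling by more than 50%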
Lipid drop inh – confirmation of inhibitors of hepatic lipid droplet formation; AML12 mouse hepatocytes, BODIPY lipid droplet imaging; droplets induced with 100 µM oleic acid; shares compounds with Lipid droplet; inhibition, % at 5.2 µM; 870 tested, 65% active;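 active means inhibition of lipid droplet metric at least 50%, with more than 300 cells in each of four replicates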
AML12 cytotox – AML12 hepatocyte cytotoxicity (counter-screen). 870 tested, 3% active. AML12 mouse hepatocytes, DAPI nuclear morphology cytotoxicity imaging; active compounds read high; cells fed 100 µM oleate overnight. z-score at 5 µM. shares compounds with Lipid droplet; in the data active means z-score above about 6.3;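 further: compound exposure lasted overnight at 37 °C before fixation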
AML12 tox ATP – AML12 hepatocyte cytotoxicity, confirmed; shares compounds with Lipid droplet; AML12 mouse hepatocyte viability, ATP luminescence; cells loaded with 100 µM oleic acid; cytotoxicity, % at 50 µM; 530 tested, under 10 active; AID 463219;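 active means cytotoxicity above 50% in each of four replicates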;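 further: compound exposure lasted overnight at 37 °C before the ATP read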
A number is an active result; n = inactive; x = not tested or not shown. Hits are enriched below; roughly 2% of the tested compounds scored in any of these assays.

SMILES	NTR1 agonist	GRK2 aptamer HTS	Beta2AR agonist	Lipid droplet	Arr AP2 block	TAG inh	Lipid drop inh	AML12 cytotox	AML12 tox ATP
COc1cc2c(cc1OC)C(C)N(C(=O)C1=NN(c3cccc(C)c3)C(=O)CC1)CC2 (configuration not stated)	n	n	n	n	n	x	x	x	x
COC(=O)Cn1c(O)c(N=NC(=O)CNC(=O)COc2cccc(C)c2)c2ccccc21	n	n	n	68.4	n	x	n	n	x
Cc1ccc(-c2cc(=O)c3cc(F)ccc3[nH]2)cc1	n	n	n	n	n	x	x	x	x
CC1CCN(C(=O)CSc2nnc(CNC(=O)c3ccc(F)cc3)o2)CC1	n	n	n	n	n	n	x	x	x
COc1ccc(N2CC(C(=O)Nc3nnc(SCC(=O)N4CCOCC4)s3)CC2=O)cc1 (configuration not stated)	n	n	n	n	n	n	x	x	x
COC(=O)c1c(NC(=O)CSc2ncnc3c2cnn3-c2ccccc2Cl)sc2c1CCCC2	n	n	n	n	n	n	x	x	x
O=[N+]([O-])c1cc(Cl)ccc1NCCNc1ncc(C(F)(F)F)cc1Cl	n	n	n	52.0	n	n	n	n	x
CCN(CC)C(=O)C1=C(C)N(Cc2ccc(C(C)(C)C)cc2)C(=O)C(CC(=O)NC2CCCC2)C1 (configuration not stated)	x	x	x	x	x	n	x	x	x
CCN(CC)S(=O)(=O)c1ccc2c(c1)nc(CCC(=O)O)n2CC	n	n	n	n	n	n	x	x	x
CC(=O)NC(CC(=O)OC(C)C(=O)Nc1ccc(Cl)cn1)c1ccccc1 (configuration not stated)	n	n	n	x	n	n	x	x	x
Cc1nn(Cc2c(Cl)cccc2Cl)c(C)c1NC(=O)c1cnn2c(C(F)F)cc(-c3ccccc3)nc12	n	n	n	x	n	n	x	x	x
CCOC(=O)N1CCN(c2ncnc3c2[nH]c2ccc(F)cc23)CC1	n	n	n	x	n	n	x	x	x
CC(=O)c1cccc(-c2ccnc3c2CC(C(=O)Nc2ccccc2)O3)c1 (configuration not stated)	x	x	x	x	x	n	x	x	x
CN(CC(=O)Nc1ccc(Cl)c(Cl)c1)C(=O)CNC(=O)C1CCCCC1	n	n	n	x	n	n	x	x	x
C/C(=N\Nc1nc(-c2ccccc2)cs1)c1cccs1	n	n	n	52.5	n	x	96.1	n	n
FC(F)(F)c1ccc(Cl)c(NC(=S)N/N=C/c2ccccc2C(F)(F)F)c1	n	n	n	51.6	n	x	103.8	n	n
Clc1ccccc1CN(Cc1ccco1)Cc1nnnn1C1CCCC1	n	n	n	67.9	n	n	n	n	x
CC1=CC(C)(C)N2C(=O)C3(NCCc4c3[nH]c3ccccc43)c3cccc1c32 (configuration not stated)	n	n	n	62.1	n	n	104.7	n	n
COc1ccc(C(C(=O)NC(C)(C)C)N(Cc2ccc(C)cc2)C(=O)CCC(=O)Nc2cc(C)on2)cc1 (configuration not stated)	n	n	n	70.4	x	n	106.4	n	n
CCOc1ccccc1NC(=O)CSc1n[nH]c(N)n1	n	n	n	n	n	n	x	x	x
COc1cccc(-c2sc3ccccc3c2-c2ccc(OCCN3CCCC3)cc2)c1	n	n	n	x	n	n	x	x	x
NC(=O)N/N=C/c1ccc(-c2ccc([N+](=O)[O-])cc2)o1	n	n	n	55.1	n	n	n	n	x
O=C(NCc1ccccc1)c1ccc2nc(N3CCOCC3)sc2c1	n	n	n	n	n	n	x	x	x
CN(CCNC(=O)C1CCCN(c2ncnc3c2nc2n3CCCCC2)C1)Cc1ccccc1 (configuration not stated)	n	n	n	n	n	x	x	x	x
Cc1oc2cc3oc(=O)c(CCC(=O)NCCN4CCOCC4)c(C)c3cc2c1C	n	n	n	x	n	x	x	x	x
SMILES	NTR1 agonist	GRK2 aptamer HTS	Beta2AR agonist	Lipid droplet	Arr AP2 block	TAG inh	Lipid drop inh	AML12 cytotox	AML12 tox ATP
CCN(CC)S(=O)(=O)c1ccc(N2C(=O)CC2(/C=C/c2ccccc2)C(=O)NC2CCCC2)cc1 (configuration not stated)	n	n	n	62.8	n	x	n	n	x
Cc1ccc(C(=O)N2CCCC(N3CCN(c4ccccc4C)CC3)C2)c(=O)[nH]1 (configuration not stated)	n	n	n	n	n	x	x	x	x
CCCCN(C(=O)CCC(=O)Nc1cc(C)on1)C(C(=O)NC1CCCC1)c1ccc(OCC)cc1 (configuration not stated)	n	n	n	74.3	n	x	91.4	n	n
COc1ccc(NC(=O)Cc2c(Sc3ccccc3)c3ccccc3n2C)cc1	n	n	n	61.1	n	x	90.6	n	n
COc1ccc(C(C(=O)NC2CCCC2)N(CCC(C)C)C(=O)CCC(=O)Nc2cc(C)on2)cc1 (configuration not stated)	n	n	n	62.5	n	x	81.2	n	n
CCCCCCCNC(=O)C1(CC2CC(c3ccc(Cl)cc3)=NO2)CCN(C(=O)c2cc(OCC)c(OCC)c(OCC)c2)CC1 (configuration not stated)	n	n	n	50.3	n	n	90.3	n	n
Cc1ccc2nc(=O)c(NNc3ccccc3)cnc2c1	n	n	n	51.7	n	x	n	n	n
Cc1cccc(C(=O)OC2CCOC2=O)c1O (configuration not stated)	n	n	n	n	n	x	x	x	x
CCOc1ccc(C(C)NC(=O)Cc2ccccc2)cc1OCC (configuration not stated)	n	n	n	53.3	n	x	73.0	n	n
CC(C)c1ccc(NC(=O)C2C3C=CC(CC3)C2C(=O)O)cc1 (configuration not stated)	n	n	n	x	n	n	x	x	x
CCCOc1ccc(CNC(=O)c2ccc3nc(N4CCOCC4)sc3c2)cc1	n	n	n	53.7	n	n	99.5	n	n
Cc1nc2ccccc2nc(=O)c1NNc1ccccc1	x	x	n	59.2	x	n	59.2	n	x
CN(C)CCCN(C(=O)c1ccc2ccccc2c1)c1nc2cc3c(cc2s1)OCO3	n	n	n	54.8	n	n	n	n	x
O=C(CSc1c2c(nc3ccccc13)CCCC2)NCc1ccco1	n	n	n	n	n	n	x	x	x
CCn1cc([N+](=O)[O-])c(C(=O)N2N=C(c3ccc4ccccc4c3)CC2c2ccccc2O)n1 (configuration not stated)	n	n	n	79.0	n	71.1	87.8	n	n
COc1ccc(C)cc1N=Nc1ccc(O)c2ncccc12	x	x	n	n	n	x	x	x	x
COc1cc(-c2noc(C)c2C(=O)NCCCn2ccnc2)cc(OC)c1OC	n	n	n	x	n	n	x	x	x
